According to ChEMBL document CHEMBL3232838, “Synthesis, crystal structure and biological evaluation of some novel 1,2,4-triazolo[3,4-b]-1,3,4-thiadiazoles and 1,2,4-triazolo[3,4-b]-1,3,4-thiadiazines” (Eur J Med Chem, 2014):

Experiments:
Leishmania major [1] = test: Antileishmanial activity against promastigote form of Leishmania major at 0.1 uM after 72 hrs by MTT assay; type: functional
Procedure, shortened: (§1)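 Log-phase promastigotes grown at 25 °C in phenol-red-free D-MEM/F-12 with 10% heat-inactivated FBS, washed in PBS, seeded at 2.5×10⁶/mL (100 µL/well). Compounds in triplicate wells, 72 h at 25 °C; amphotericin B standard. MTT (5 mg/mL stock) 3 h, stopped with 50% isopropanol/10% SDS, OD570 minus 690. Percent inhibition vs control; mean ± SEM of three independent experiments.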

NCI-H157 [2] = test: Anticancer activity against human NCI-H157 cells at 0.1 uM after 48 hrs by SRB assay; type: functional; conditions: NCI-H157, 48 h, read-out: GI
Procedure, shortened: (§2)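 RPMI-1640 culture with 10% heat-inactivated FBS, 2 mM glutamine, 1 mM pyruvate and penicillin/streptomycin at 37 °C, 5% CO2. Cells per 96-well well: H157 10⁴, BHK-21 5×10⁴. After 24 h, monolayers were exposed to 100, 10, 1 or 0.1 µM compound for 48 h, with vincristine as standard. Cells were fixed in cold 50% TCA (4 °C, 1 h) and stained with 0.4% SRB in 1% acetic acid (30 min). Dye was dissolved in 10 mM Tris and read at A490 minus A630. Read-out was percent inhibition.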

NCI-H157 [3] = test: Anticancer activity against human NCI-H157 cells at 1 uM after 48 hrs by SRB assay; type: functional; conditions: NCI-H157, 48 h, read-out: GI; procedure, shortened: as §2
Leishmania major [4] = test: Antileishmanial activity against promastigote form of Leishmania major at 100 uM after 72 hrs by MTT assay; type: functional; procedure, shortened: as §1
[5] = Anticancer activity against Syrian golden hamster BHK21 cells at 100 uM after 48 hrs by SRB assay; type: functional; conditions: Mesocricetus auratus, BHK-21, 48 h; read-out: GI; procedure, shortened: as §2
Cholinesterase = Cholinesterase (Homo sapiens, UniProt P06276); test: Inhibition of human BChE using butyrylthiocholine iodide as substrate preincubated for 10 mins before substrate addition after 15 mins by Ellman's method
Chain of Cholinesterase (P06276 whole entry): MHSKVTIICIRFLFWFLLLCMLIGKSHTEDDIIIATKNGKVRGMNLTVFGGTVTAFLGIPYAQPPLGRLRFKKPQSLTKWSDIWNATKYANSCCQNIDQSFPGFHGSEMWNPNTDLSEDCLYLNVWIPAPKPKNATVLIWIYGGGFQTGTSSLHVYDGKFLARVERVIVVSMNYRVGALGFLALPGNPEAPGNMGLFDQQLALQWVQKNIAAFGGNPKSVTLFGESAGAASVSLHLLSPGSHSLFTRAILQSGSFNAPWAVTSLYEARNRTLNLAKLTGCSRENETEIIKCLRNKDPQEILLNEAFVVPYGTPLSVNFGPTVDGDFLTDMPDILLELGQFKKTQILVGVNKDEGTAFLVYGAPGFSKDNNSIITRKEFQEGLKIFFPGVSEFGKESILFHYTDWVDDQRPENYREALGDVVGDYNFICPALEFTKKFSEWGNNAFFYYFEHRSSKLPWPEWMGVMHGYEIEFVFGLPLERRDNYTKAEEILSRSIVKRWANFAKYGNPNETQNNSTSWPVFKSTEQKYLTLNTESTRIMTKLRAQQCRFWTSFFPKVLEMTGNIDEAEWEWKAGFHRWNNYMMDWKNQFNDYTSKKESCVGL
Procedure, shortened: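 Ellman assay in 50 mM Tris-HCl, 0.1 M NaCl, 0.02 M MgCl2, pH 8.0, with DMSO at 1% final. hBChE (3.4 U/mg) is preincubated with compound for 10 min at 25 °C. Blanks lack enzyme or substrate. IC50 from linear regression.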

Leishmania major [6] = test: Antileishmanial activity against promastigote form of Leishmania major at 10 uM after 72 hrs by MTT assay; type: functional; procedure, shortened: as §1
[7] = Anticancer activity against Syrian golden hamster BHK21 cells at 1 uM after 48 hrs by SRB assay; type: functional; conditions: Mesocricetus auratus, BHK-21, 48 h; read-out: GI; procedure, shortened: as §2
[8] = Anticancer activity against Syrian golden hamster BHK21 cells at 10 uM after 48 hrs by SRB assay; type: functional; conditions: Mesocricetus auratus, BHK-21, 48 h; read-out: GI; procedure, shortened: as §2
Leishmania major [9] = test: Antileishmanial activity against promastigote form of Leishmania major at 1 uM after 72 hrs by MTT assay; type: functional; procedure, shortened: as §1
[10] = Anticancer activity against Syrian golden hamster BHK21 cells at 0.1 uM after 48 hrs by SRB assay; type: functional; conditions: Mesocricetus auratus, BHK-21, 48 h; read-out: GI; procedure, shortened: as §2
NCI-H157 [11] = test: Anticancer activity against human NCI-H157 cells at 100 uM after 48 hrs by SRB assay; type: functional; conditions: NCI-H157, 48 h, read-out: GI; procedure, shortened: as §2
[12] = molecular target: Intestinal-type alkaline phosphatase (Bos taurus, UniProt P19111); test: Inhibition of calf intestinal alkaline phosphatase using p-nitrophenyl phosphate as substrate preincubated for 10 mins before substrate addition after 30 mins
Chain of Intestinal-type alkaline phosphatase (P19111 whole entry): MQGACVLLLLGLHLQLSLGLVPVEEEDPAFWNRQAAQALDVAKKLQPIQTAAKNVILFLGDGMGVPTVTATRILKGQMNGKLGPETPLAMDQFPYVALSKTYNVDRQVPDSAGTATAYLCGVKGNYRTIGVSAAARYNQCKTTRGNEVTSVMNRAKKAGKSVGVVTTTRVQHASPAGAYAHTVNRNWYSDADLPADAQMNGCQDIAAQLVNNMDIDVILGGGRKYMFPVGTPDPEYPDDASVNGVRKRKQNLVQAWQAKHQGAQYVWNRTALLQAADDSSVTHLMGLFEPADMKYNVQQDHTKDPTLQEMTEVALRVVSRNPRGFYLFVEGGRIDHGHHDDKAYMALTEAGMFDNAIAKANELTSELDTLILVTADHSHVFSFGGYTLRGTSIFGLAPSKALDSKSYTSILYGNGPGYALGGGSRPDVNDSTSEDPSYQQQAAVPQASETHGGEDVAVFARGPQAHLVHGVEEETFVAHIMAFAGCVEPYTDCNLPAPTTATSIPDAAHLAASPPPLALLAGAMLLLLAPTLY

NCI-H157 [13] = test: Anticancer activity against human NCI-H157 cells at 10 uM after 48 hrs by SRB assay; type: functional; conditions: NCI-H157, 48 h, read-out: GI; procedure, shortened: as §2
Acetylcholinesterase = Acetylcholinesterase (Electrophorus electricus, UniProt O42275); test: Inhibition of electric eel acetylcholinesterase using acetylthiocholine iodide as substrate preincubated for 10 mins before substrate addition after 15 mins by Ellman's method
Chain of Acetylcholinesterase (O42275 whole entry): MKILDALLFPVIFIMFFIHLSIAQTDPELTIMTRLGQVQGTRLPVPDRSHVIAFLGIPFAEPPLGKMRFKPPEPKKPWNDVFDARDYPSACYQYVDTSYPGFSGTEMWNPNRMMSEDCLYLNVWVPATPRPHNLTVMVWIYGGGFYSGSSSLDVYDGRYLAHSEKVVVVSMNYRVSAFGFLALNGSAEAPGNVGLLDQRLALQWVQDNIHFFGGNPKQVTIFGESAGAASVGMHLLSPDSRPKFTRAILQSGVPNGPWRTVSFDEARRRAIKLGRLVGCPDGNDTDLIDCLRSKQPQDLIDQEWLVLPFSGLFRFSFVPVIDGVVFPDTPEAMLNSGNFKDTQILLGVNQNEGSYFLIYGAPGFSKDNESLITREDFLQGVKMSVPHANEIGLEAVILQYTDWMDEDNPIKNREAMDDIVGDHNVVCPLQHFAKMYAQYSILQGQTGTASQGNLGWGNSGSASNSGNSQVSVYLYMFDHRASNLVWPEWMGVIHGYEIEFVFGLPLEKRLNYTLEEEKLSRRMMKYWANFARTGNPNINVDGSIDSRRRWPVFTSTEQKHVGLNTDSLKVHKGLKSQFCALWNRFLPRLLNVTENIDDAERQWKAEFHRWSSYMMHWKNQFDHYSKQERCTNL

Compound	inhibition at 0.1 µM (Leishmania major [1]) [%]	inhibition of growth at 0.1 µM (NCI-H157 [2]) [%]	inhibition of growth at 1 µM (NCI-H157 [3]) [%]	inhibition at 100 µM (Leishmania major [4]) [%]	inhibition of growth at 100 µM [5] [%]	IC50 (Cholinesterase) [µM]	inhibition at 10 µM (Leishmania major [6]) [%]	inhibition of growth at 1 µM [7] [%]	inhibition of growth at 10 µM [8] [%]	inhibition at 1 µM (Leishmania major [9]) [%]	inhibition of growth at 0.1 µM [10] [%]	inhibition of growth at 100 µM (NCI-H157 [11]) [%]	IC50 [12] [µM]	inhibition of growth at 10 µM (NCI-H157 [13]) [%]	IC50 (Acetylcholinesterase) [µM]	inhibition (Cholinesterase) [%]	inhibition of growth at 100 µM (Leishmania major [4]; read-out: GI) [%]
Fc1ccc(OCc2nn3c(-c4ccncc4)nnc3s2)cc1	46.7	21.3	25.6	53.8	52.7	54.1	51.4	45.4	48.3	49.1	43.8	32	2.59	28.5	36.8		
CC[C@]1(O)C[C@H]2CN(CCc3c([nH]c4ccccc34)[C@@](C(=O)OC)(c3cc4c(cc3OC)N(C=O)[C@H]3[C@@](O)(C(=O)OC)[C@H](OC(C)=O)[C@]5(CC)C=CCN6CC[C@]43[C@@H]65)C2)C1 [VINCRISTINE]		69.8	70.9		74.5			70.9	72.6		69.8	74.5		72.6			
C[C@@H]1[C@H](O)[C@@H](C)/C=C/C=C/C=C/C=C/C=C/C=C/C=C/[C@H](O[C@@H]2O[C@H](C)[C@@H](O)[C@H](N)[C@@H]2O)C[C@@H]2O[C@](O)(C[C@@H](O)C[C@@H](O)[C@H](O)CC[C@@H](O)C[C@@H](O)CC(=O)O[C@H]1C)C[C@H](O)[C@H]2C(=O)O [AMPHOTERICIN B]	69.9			79.8			76.3			74.8							
Fc1cc(Cl)ccc1-c1nn2c(-c3ccncc3)nnc2s1	42.5	73.7	77.8	52.5	55.6	9.57	49.5	47.2	51.6	46.2	44.4	85.5	0.92	80.9	21.3		
Oc1ccc(OCc2nn3c(-c4ccncc4)nnc3s2)cc1	37.2	52.6	56.3	48	60.5	39.1	45.3	53.7	56.2	41.9	51.6	63.7	5.61	60.9	15.6		
Fc1ccc(-c2nn3c(-c4ccncc4)nnc3s2)cc1Cl	47.7	43.6	46.6	56.7	51.4		54.3	43.6	46.3	51.6	40.9	53.7	2.01	50.9	30.2	14.4	
c1coc(-c2nn3c(-c4ccncc4)nnc3s2)c1	71.5	56	60.9	81.2	50.9	61.6	77.2	44.9	48.2	75.8	41	67.9	3.24	63.8	12.4		
c1ccc(-c2ccc(C3=Nn4c(nnc4-c4ccncc4)SC3)cc2)cc1	52.3	44.5	47.8	61.2	45.8	42.6	58.9	37.5	41.8	55.9	32.7	56.9	3.84	62.3	16.1		
Cc1ccccc1OCc1nn2c(-c3ccncc3)nnc2s1	62.1	50.5	53.2	71.4	62.1	51.3	68.9	54.9	56.5	65.5	51.2	59.2	3.08	56.8	41.5		
O=[N+]([O-])c1cccc(C2=Nn3c(nnc3-c3ccncc3)SC2)c1	54.6	57.9	62.1	63.1	67.1	16.6	59.6	55.1	62.5	57.5	48.2	69.4	3.59	65.5	28		
CN(C)C(=O)Oc1cccc([N+](C)(C)C)c1 [NEOSTIGMINE]						26.1									14.2		
COc1ccc(OCc2nn3c(-c4ccncc4)nnc3s2)cc1	49.6	57.2	61.7	60.5	74	37.9	57.2	68.8	71.9	52.2	63.3	68.9	3.72	65.6	0.77		
Nn1c(S)nnc1-c1ccncc1	30.9	40.4	43.4		48.3	49.6	36.7	42.1	45.1	33.6	39.6	51.5	4.43	47.4	13.5		39.5
Fc1cccc(C2=Nn3c(nnc3-c3ccncc3)SC2)c1	44.9	69.6	72.3	52.3	64.3		49.6	56.9	61.2	46.1	54.6	78.6	9.83	75.6	18.6	38.7	
CCOc1ccc(Cc2nn3c(-c4ccncc4)nnc3s2)cc1	56.4	60.2	63.8	66.8	48.6	32.1	63	40.9	45.4	60.8	38.2	70.5	6.17	67.4	3.48		
c1ccc2c(C3=Nn4c(nnc4-c4ccncc4)SC3)cccc2c1	47.3	55.2	59.9	55.6	69.2	52.8	52.9	60.7	64.7	49	53.3	68.2	4.45	63.7	13.7		
